Measurements as given in ChEMBL document CHEMBL4665630, “Synthesis and biological evaluation of anthraquinone derivatives as allosteric phosphoglycerate mutase 1 inhibitors for cancer treatment” (Eur J Med Chem, 2019).
Blank lines part the entries; values can stand above or below the compound they belong to. Activity calls are given as the source filed them. The calls are words filed in the database; no cut-off is given here.

Key:
[1] = target: Phosphoglycerate mutase 1 (Homo sapiens, UniProt P18669); assay: Inhibition of human recombinant PGAM1 by measuring decrease in OD by enzyme based assay
How it was run: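 C-terminal His6-tagged PGAM1, Ni-NTA purified, 4.6 nM, preincubated with inhibitor in DMSO; coupled enolase/pyruvate kinase M2/LDH system in 100 mM Tris-HCl, 100 mM KCl, 5 mM MgCl2, 1 mM ADP, 0.2 mM NADH, 4 mM 3PG; NADH loss read at 340 nm. Counter-screen without PGAM1 using 4 mM 2PG. Mean ± s.d., n=3.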

[2] = system: NCI-H1299; assay: Antiproliferative activity against human H1299 cells assessed as reduction in cell viability measured after 72 hrs by MTT assay; format: functional, cell-based; settings: NCI-H1299, 72 h
How it was run: (§1)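 Cells grown in RPMI-1640 (H1299, PC9) or F-12K (A549) with 10% FBS and penicillin/streptomycin; 2000 H1299 or A549 or 1000 PC9 cells per well, attached 24 h, exposed to inhibitor 72 h; MTT 0.5 mg/mL for 4 h, absorbance at 570 nm; mean ± s.d., n=3.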

[3] = system: A549; assay: Antiproliferative activity against human A549 cells assessed as reduction in cell viability measured after 72 hrs by MTT assay; format: functional, cell-based; settings: A549, 72 h; how it was run: as §1
[4] = system: PC-9; assay: Antiproliferative activity against human PC-9 cells assessed as reduction in cell viability measured after 72 hrs by MTT assay; format: functional, cell-based; settings: PC-9, 72 h; how it was run: as §1
[5] = AUC (0 to 24 hrs) in ICR mouse at 100 mg/kg, ip measured upto 24 hrs by LC-MS analysis; format: ADME, organism-based; design: route intraperitoneal, dose 100 mg/kg, time <=24; settings: in vivo
How it was run: (§2)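 Male ICR mice, single intraperitoneal 100 mg/kg in 7% DMSO/7% Cremophor EL/86% PBS; heparinised blood at 0.25, 0.5, 1, 2, 4, 6, 10, 24 h; plasma extracted with methanol, quantified by HPLC against a standard curve (water/methanol with 0.1% TFA gradient); n = 3 animals per time point.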

[6] = AUC (0 to infinity) in ICR mouse at 100 mg/kg, ip measured upto 24 hrs by LC-MS analysis; format: ADME, organism-based; design: route intraperitoneal, dose 100 mg/kg, time <=24; settings: in vivo; how it was run: as §2
[7] = Apparent oral clearance in ICR mouse at 100 mg/kg, ip measured upto 24 hrs by LC-MS analysis; format: ADME, organism-based; settings: in vivo; how it was run: as §2
[8] = Cmax in ICR mouse at 100 mg/kg, ip measured upto 24 hrs by LC-MS analysis; format: ADME, organism-based; design: route intraperitoneal, dose 100 mg/kg, time <=24; settings: in vivo; how it was run: as §2
[9] = Tmax in ICR mouse at 100 mg/kg, ip measured upto 24 hrs by LC-MS analysis; format: ADME, organism-based; settings: in vivo; how it was run: as §2
[10] = Apparent oral volume of distribution in ICR mouse at 100 mg/kg, ip measured upto 24 hrs by LC-MS analysis; format: ADME, organism-based; settings: in vivo; how it was run: as §2
[11] = Half life in ICR mouse at 100 mg/kg, ip measured upto 24 hrs by LC-MS analysis; format: ADME, organism-based; settings: in vivo; how it was run: as §2
[12] = system: NCI-H1299; assay: Antitumor activity against human NCI-H1299 cells xenografted in ICR mouse assessed as tumor weight at 100 mg/kg,qd ip upto 8 days relative to control; format: functional, organism-based; settings: nude, time day <=8, in the assay text read “nude mouse” for “ICR mouse”
How it was run: (§3)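 Nude mice (male, 4–6 weeks) given 5×10^6 H1299 cells in PBS subcutaneously at both flanks; at ~200 mm³ randomised to vehicle or 100 mg/kg i.p. once daily; volume (L×W×W)×π/6, body weight tracked; terminal tumour weights, Ki67 IHC on tumours, H&E of kidney and liver; mean ± s.e.m., unpaired t-test.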

[13] = system: NCI-H1299; assay: Inhibition of oxidative phosphorylation in human NCI-H1299 cells assessed as decrease in oxygen consumption rate at 10 to 20 uM pretreated for 80 mins in presence of glucose/2-DG and oligomycin by seahorse XF24 extracellular flux analyzer assay; format: functional, cell-based; settings: dose microM 10-20, time 80.0 min
[14] = system: NCI-H1299; assay: Induction of ROS production in human H1299 cells using carboxy-H2DCFDA at 10 to 20 uM incubated for 24 hrs by FACS analysis; format: functional, cell-based; settings: dose microM 10-20
How it was run: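 H1299 cells, 2×10^5 per well, loaded 24 h after seeding with 12.5 µM carboxy-H2DCFDA for 60 min after PBS wash; harvested and analysed by flow cytometry, excitation 490/emission 530 nm.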

[15] = system: NCI-H1299; assay: Reduction in lactate production in human H1299 cells at 10 to 20 uM incubated for 24 hrs colorimetry based lactate assay; format: functional, cell-based; settings: dose microM 10-20
How it was run: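 Cells grown overnight at 37 °C; at 50% confluence switched to phenol red-free, serum-free RPMI for 1 h at 37 °C; medium lactate measured colorimetrically with a kit, normalised to microscope cell counts.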

[16] = system: NCI-H1299; assay: Inhibition of glucose metabolism in human H1299 cells assessed as reduction in ATP level at 10 to 20 uM; format: functional, cell-based; settings: dose microM 10-20
[17] = target: 5'-AMP-activated protein kinase catalytic subunit alpha-2 (Homo sapiens) (UniProt P54646); assay: Activation of AMPK in human H1299 cells assessed as increase in AMPK phosphorylation at 10 to 20 uM by Western blot analysis; format: cell-based; settings: NCI-H1299, filed as activator, dose microM 10-20
[18] = […] xenografted with human NCI-H1299 cells assessed as kidney histology at 100 mg/kg, ip qd upto 8 days by haematoxylin and eosin staining-based light microscopic analysis; format: organism-based; settings: in vivo, 192 h, time <=8 day; how it was run: as §3
[19] = system: NCI-H1299; assay: Inhibition of anaerobic glycolysis in human NCI-H1299 cells assessed as decrease in glycolysis rate pretreated for 12 hrs in presence of glucose/2-DG and oligomycin by […]; format: functional, cell-based
How it was run: (§4)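 H1299 cells, 10,000 per well, exposed to 10 or 20 µM or PBS for 12 h, then Seahorse XF96. Glycolysis stress: glucose 10 mM, oligomycin 1 µM, 2-DG 50 mM (ECAR). Mito stress: oligomycin 1 µM, FCCP 1 µM, rotenone/antimycin A 0.5 µM (OCR). Normalised to cell number; triplicates, mean ± s.d.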

[20] = system: NCI-H1299; assay: Inhibition of anaerobic glycolysis in human NCI-H1299 cells assessed as decrease in glycolytic capacity pretreated for 12 hrs in presence of glucose/2-DG and oligomycin by […] assay; format: functional, cell-based; how it was run: as §4
[21] = system: NCI-H1299; assay: Inhibition of anaerobic glycolysis in human NCI-H1299 cells assessed as decrease in glycolytic reserve pretreated for 12 hrs in presence of glucose/2-DG and oligomycin by […]; format: functional, cell-based; how it was run: as §4
[22] = system: NCI-H1299; assay: Inhibition of oxidative phosphorylation in human NCI-H1299 cells assessed as decrease in basal respiration at 10 to 20 uM pretreated for 12 hrs in presence of glucose/2-DG and oligomycin by […] assay; format: functional, cell-based; settings: dose microM 10-20, time 12.0 hrs; how it was run: as §4
[23] = system: NCI-H1299; assay: Inhibition of oxidative phosphorylation in human NCI-H1299 cells assessed as decrease in maximal respiration at 10 to 20 uM pretreated for 12 hrs in presence of glucose/2-DG and oligomycin by […]; format: functional, cell-based; settings: dose microM 10-20, time 12.0 hrs; how it was run: as §4
[24] = system: NCI-H1299; assay: Inhibition of oxidative phosphorylation in human NCI-H1299 cells assessed as decrease in spare capacity at 10 to 20 uM pretreated for 12 hrs in presence of glucose/2-DG and oligomycin by […]; format: functional, cell-based; settings: dose microM 10-20, time 12.0 hrs; how it was run: as §4
[25] = Toxicity in nude mouse xenografted with human NCI-H1299 cells assessed as body weight loss at 100 mg/kg, ip qd upto 8 days; settings: in vivo, 192 h
[26] = system: NCI-H1299; assay: Antitumor activity against human NCI-H1299 cells xenografted in nude mouse assessed as tumor volume at 100 mg/kg,qd ip measured upto 8 days relative to control; settings: time day <=8
[27] = Toxicity in nude mouse xenografted with human NCI-H1299 cells assessed as kidney and liver histology at 100 mg/kg, ip qd upto 8 days by haematoxylin and eosin staining-based light microscopic analysis; settings: in vivo, 192 h
[28] = system: NCI-H1299; assay: Inhibition of anaerobic glycolysis in human NCI-H1299 cells assessed as decrease in extracellular acidification rate at 10 to 20 uM pretreated for 12 hrs in presence of glucose/2-DG and oligomycin by seahorse XF96 extracellular flux analyzer assay; settings: dose microM 10-20, time 12 h

Chain of Phosphoglycerate mutase 1 (P18669 whole entry): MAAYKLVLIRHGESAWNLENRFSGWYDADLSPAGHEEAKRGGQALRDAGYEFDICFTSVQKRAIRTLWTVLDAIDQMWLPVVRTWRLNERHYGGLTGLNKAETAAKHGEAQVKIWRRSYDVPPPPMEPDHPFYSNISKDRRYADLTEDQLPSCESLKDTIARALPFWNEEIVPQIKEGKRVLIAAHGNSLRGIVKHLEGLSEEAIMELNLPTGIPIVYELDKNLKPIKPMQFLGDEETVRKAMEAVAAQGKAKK
Chain of 5'-AMP-activated protein kinase catalytic subunit alpha-2 (Homo sapiens) (P54646 whole entry, looked up): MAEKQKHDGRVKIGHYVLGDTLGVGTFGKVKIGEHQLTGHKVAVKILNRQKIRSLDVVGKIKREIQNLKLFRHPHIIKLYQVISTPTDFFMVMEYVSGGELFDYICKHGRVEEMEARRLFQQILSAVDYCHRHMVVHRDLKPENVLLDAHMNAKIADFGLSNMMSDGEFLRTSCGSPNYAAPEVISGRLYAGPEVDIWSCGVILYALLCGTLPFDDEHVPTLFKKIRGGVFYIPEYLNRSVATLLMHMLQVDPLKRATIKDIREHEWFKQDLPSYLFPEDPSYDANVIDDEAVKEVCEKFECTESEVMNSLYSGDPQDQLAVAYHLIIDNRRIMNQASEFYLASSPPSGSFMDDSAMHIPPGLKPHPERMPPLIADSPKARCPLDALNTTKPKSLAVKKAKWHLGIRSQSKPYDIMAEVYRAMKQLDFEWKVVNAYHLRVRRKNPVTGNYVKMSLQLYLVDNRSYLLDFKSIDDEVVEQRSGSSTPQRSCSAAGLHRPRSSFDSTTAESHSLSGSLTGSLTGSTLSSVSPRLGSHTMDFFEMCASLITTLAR

IC50 [1]: 1.29 µM
IC50 [2]: 7.7 µM
IC50 [3]: 50.5 µM
IC50 [4]: 18.1 µM
Structure (SMILES): O=C1c2ccccc2C(=O)c2c1cc(NS(=O)(=O)c1cccc3ccccc13)c(O)c2O

IC50 [1]: 0.26 µM
IC50 [2]: 6.2 µM
IC50 [3]: 12 µM
IC50 [4]: 5.4 µM
Structure (SMILES): O=C1c2ccccc2C(=O)c2c1cc(NS(=O)(=O)c1ccc(-c3ccc(F)cc3)cc1)c(O)c2O

IC50 [1]: 0.49 µM
IC50 [2]: 10.2 µM
IC50 [3]: 8.1 µM
IC50 [4]: 9.5 µM
Structure (SMILES): CC(C)(C)c1ccc(S(=O)(=O)Nc2cc3c(c(O)c2O)C(=O)c2ccccc2C3=O)cc1

IC50 [1]: 2.05 µM
IC50 [2]: 47.6 µM
Structure (SMILES): O=C1c2ccccc2C(=O)c2c1cc(NS(=O)(=O)c1cccc3cccnc13)c(O)c2O

IC50 [1]: 2.86 µM
IC50 [2]: 20 µM
Structure (SMILES): COc1ccc(S(=O)(=O)Nc2cc3c(c(O)c2O)C(=O)c2ccccc2C3=O)c(OC)c1

IC50 [1]: 0.25 µM
IC50 [2]: 6.4 µM
IC50 [3]: 10.3 µM
IC50 [4]: 4.8 µM
AUC(0-t) [5]: 239 µg·h/mL
AUC(0-inf) [6]: 245 µg·h/mL
CL/F [7]: 0.193 mL/min
Cmax [8]: 131 µg/mL
Tmax [9]: 0.25 h
Vd/F [10]: 71.64 mL
half-life [11]: 4.28 h
Activity [17]: Active
Structure (SMILES): O=C1c2ccccc2C(=O)c2c1cc(NS(=O)(=O)c1ccc(-c3ccccc3)cc1)c(O)c2O
Activity [12]: Active
inhibition [13]: Active
Activity [14]: Active
Activity [15]: Active
inhibition [16]: Active
Activity [18]: Non-Toxic
inhibition [19]: Dose-dependent effect
inhibition [20]: Dose-dependent effect
inhibition [21]: Dose-dependent effect
inhibition [22]: Active
inhibition [23]: Active
inhibition [24]: Active
Activity [25]: Non-Toxic
Activity [26]: Active
Activity [27]: Non-Toxic
inhibition [28]: Dose-dependent effect

IC50 [1]: 0.48 µM
IC50 [2]: 27.3 µM
Structure (SMILES): COc1cccc(S(=O)(=O)Nc2cc3c(c(O)c2O)C(=O)c2ccccc2C3=O)c1

IC50 [1]: > 10 µM
Structure (SMILES): O=C1c2ccccc2C(=O)c2c1cc(NS(=O)(=O)N1CCOCC1)c(O)c2O

IC50 [1]: 0.55 µM
IC50 [2]: 17.7 µM
IC50 [3]: 12.2 µM
IC50 [4]: 16.1 µM
Structure (SMILES): O=C1c2ccccc2C(=O)c2c1cc(NS(=O)(=O)c1ccc(Cl)s1)c(O)c2O

IC50 [1]: 0.14 µM
IC50 [2]: 6.3 µM
IC50 [3]: 6.8 µM
IC50 [4]: 6.6 µM
Structure (SMILES): O=C1c2ccccc2C(=O)c2c1cc(NS(=O)(=O)c1ccc(-c3ccc(Cl)cc3)cc1)c(O)c2O

IC50 [1]: 0.19 µM
IC50 [2]: 8.7 µM
IC50 [3]: > 100 µM
IC50 [4]: 4.7 µM
Structure (SMILES): O=C1c2ccccc2C(=O)c2c1cc(NS(=O)(=O)c1ccc3ccccc3c1)c(O)c2O

IC50 [1]: > 10 µM
Structure (SMILES): CN1CCN(c2ccc(S(=O)(=O)Nc3cc4c(c(O)c3O)C(=O)c3ccccc3C4=O)cc2)CC1
